# Source: ChEMBL document CHEMBL4138242, “Synthesis and antibacterial evaluation of novel cationic chalcone derivatives possessing broad spectrum antibacterial activity” (Eur J Med Chem, 2018)
# Tested on: Staphylococcus aureus
# Assay: Antibacterial activity against Staphylococcus aureus ATCC 29213 after 16 to 20 hrs by broth microdilution method
# Format: functional
# Conditions: not given
# Outline: (§1)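 Broth microdilution per CLSI. Bacteria grown 4-6 h (about 10⁸ CFU/mL), then diluted to about 10⁶ CFU/mL. Medium: Mueller-Hinton broth, except Luria-Bertani broth for E. coli. Compounds in sterile water, twofold series 256-0.5 µg/mL, mixed 1:1 with inoculum, 37 °C for 16-20 h. MIC is the lowest concentration without visible growth. Duplicate wells; experiment repeated at least twice.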
row,SMILES,MIC [µg/mL]
1,CCCCCCCC[N+](C)(C)CC(=O)Nc1ccc(C(=O)/C=C/c2ccco2)cc1.[Cl-],1

# Tested on: Enterococcus faecalis
# Assay: Antibacterial activity against Enterococcus faecalis ATCC 29212 after 16 to 20 hrs by broth microdilution method
# Format: functional
# Conditions: not given
# Outline: as §1
row,SMILES,MIC [µg/mL]
1,CCCCCCCC[N+](C)(C)CC(=O)Nc1ccc(C(=O)/C=C/c2ccco2)cc1.[Cl-],4

# Tested on: Escherichia coli
# Assay: Antibacterial activity against Escherichia coli ATCC 25922 after 16 to 20 hrs by broth microdilution method
# Format: functional
# Conditions: not given
# Outline: as §1
row,SMILES,MIC [µg/mL]
1,CCCCCCCC[N+](C)(C)CC(=O)Nc1ccc(C(=O)/C=C/c2ccco2)cc1.[Cl-],4

# Tested on: Salmonella enterica
# Assay: Antibacterial activity against Salmonella enterica ATCC 13076 after 16 to 20 hrs by broth microdilution method
# Format: functional
# Conditions: not given
# Outline: as §1
row,SMILES,MIC [µg/mL]
1,CCCCCCCC[N+](C)(C)CC(=O)Nc1ccc(C(=O)/C=C/c2ccco2)cc1.[Cl-],16

# Tested on: not listed separately
# Assay: Hemolytic activity in sheep RBC after 1 hr
# Format: ADME, cell-based, Ovis aries, Erythrocyte
# Conditions: sheep red blood cells (erythrocytes)
# Outline: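 Sheep red blood cells (150 µL suspension) mixed with 50 µL of compound dilutions (5120-10 µg/mL), 1 h at 37 °C, then centrifuged. Supernatant read at 540 nm. Percent hemolysis calculated relative to RBC-only control (0%) and 0.1% Triton X-100 (100%).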
row,SMILES,HC50 at 1 h [µg/mL]
1,CCCCCCCC[N+](C)(C)CC(=O)Nc1ccc(C(=O)/C=C/c2ccco2)cc1.[Cl-],137

# Tested on: Staphylococcus aureus
# Assay: Antibacterial activity against methicillin-resistant Staphylococcus aureus clinical isolate 1105183 cono7 after 16 to 20 hrs by broth microdilution method
# Format: functional
# Conditions: not given
# Outline: (§2)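 CLSI broth microdilution in Mueller-Hinton broth. A 4-6 h culture was diluted to about 10⁶ CFU/mL and mixed 1:1 with compound dilutions prepared at 256 to 0.5 µg/mL from aqueous stocks. Plates were incubated at 37 °C for 16-20 h and read visually for MIC. Each concentration was run in duplicate, and the experiment was repeated at least twice. Vancomycin and meropenem were comparators.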
row,SMILES,MIC [µg/mL]
1,CCCCCCCC[N+](C)(C)CC(=O)Nc1ccc(C(=O)/C=C/c2ccco2)cc1.[Cl-],4

# Tested on: Staphylococcus aureus
# Assay: Antibacterial activity against methicillin-resistant Staphylococcus aureus clinical isolate 20130911034sau after 16 to 20 hrs by broth microdilution method
# Format: functional
# Conditions: not given
# Outline: as §2
row,SMILES,MIC [µg/mL]
1,CCCCCCCC[N+](C)(C)CC(=O)Nc1ccc(C(=O)/C=C/c2ccco2)cc1.[Cl-],2

# Tested on: Staphylococcus aureus
# Assay: Antibacterial activity against methicillin-resistant Staphylococcus aureus clinical isolate 0831010 after 16 to 20 hrs by broth microdilution method
# Format: functional
# Conditions: not given
# Outline: as §2
row,SMILES,MIC [µg/mL]
1,CCCCCCCC[N+](C)(C)CC(=O)Nc1ccc(C(=O)/C=C/c2ccco2)cc1.[Cl-],2

# Tested on: Staphylococcus aureus
# Assay: Antibacterial activity against methicillin-resistant Staphylococcus aureus clinical isolate 1104060 after 16 to 20 hrs by broth microdilution method
# Format: functional
# Conditions: not given
# Outline: as §2
row,SMILES,MIC [µg/mL]
1,CCCCCCCC[N+](C)(C)CC(=O)Nc1ccc(C(=O)/C=C/c2ccco2)cc1.[Cl-],32

# Tested on: Staphylococcus aureus
# Assay: Antibacterial activity against methicillin-resistant Staphylococcus aureus clinical isolate 20131012632sau after 16 to 20 hrs by broth microdilution method
# Format: functional
# Conditions: not given
# Outline: as §2
row,SMILES,MIC [µg/mL]
1,CCCCCCCC[N+](C)(C)CC(=O)Nc1ccc(C(=O)/C=C/c2ccco2)cc1.[Cl-],8

# Tested on: Staphylococcus aureus
# Assay: Antibacterial activity against methicillin-resistant Staphylococcus aureus clinical isolate 1207007 after 16 to 20 hrs by broth microdilution method
# Format: functional
# Conditions: not given
# Outline: as §2
row,SMILES,MIC [µg/mL]
1,CCCCCCCC[N+](C)(C)CC(=O)Nc1ccc(C(=O)/C=C/c2ccco2)cc1.[Cl-],2

# Tested on: Staphylococcus aureus
# Assay: Antibacterial activity against methicillin-resistant Staphylococcus aureus clinical isolate 1-may after 16 to 20 hrs by broth microdilution method
# Format: functional
# Conditions: not given
# Outline: as §2
row,SMILES,MIC [µg/mL]
1,CCCCCCCC[N+](C)(C)CC(=O)Nc1ccc(C(=O)/C=C/c2ccco2)cc1.[Cl-],4

# Tested on: Staphylococcus aureus
# Assay: Antibacterial activity against methicillin-resistant Staphylococcus aureus clinical isolate 0906202 after 16 to 20 hrs by broth microdilution method
# Format: functional
# Conditions: not given
# Outline: as §2
row,SMILES,MIC [µg/mL]
1,CCCCCCCC[N+](C)(C)CC(=O)Nc1ccc(C(=O)/C=C/c2ccco2)cc1.[Cl-],16

# Tested on: Staphylococcus aureus
# Assay: Antibacterial activity against methicillin-resistant Staphylococcus aureus clinical isolate 1208143 after 16 to 20 hrs by broth microdilution method
# Format: functional
# Conditions: not given
# Outline: as §2
row,SMILES,MIC [µg/mL]
1,CCCCCCCC[N+](C)(C)CC(=O)Nc1ccc(C(=O)/C=C/c2ccco2)cc1.[Cl-],2

# Tested on: Klebsiella pneumoniae
# Assay: Antibacterial activity against drug-resistant carbapenemase producing Klebsiella pneumoniae clinical isolate KP-14-8 after 16 to 20 hrs by broth microdilution method
# Format: functional
# Conditions: not given
# Outline: as §2
row,SMILES,MIC [µg/mL]
1,CCCCCCCC[N+](C)(C)CC(=O)Nc1ccc(C(=O)/C=C/c2ccco2)cc1.[Cl-],16

# Tested on: Klebsiella pneumoniae
# Assay: Antibacterial activity against drug-resistant carbapenemase producing Klebsiella pneumoniae clinical isolate KP-13-45 after 16 to 20 hrs by broth microdilution method
# Format: functional
# Conditions: not given
# Outline: as §2
row,SMILES,MIC [µg/mL]
1,CCCCCCCC[N+](C)(C)CC(=O)Nc1ccc(C(=O)/C=C/c2ccco2)cc1.[Cl-],32

# Tested on: Klebsiella pneumoniae
# Assay: Antibacterial activity against drug-resistant carbapenemase producing Klebsiella pneumoniae clinical isolate KP-14-3 after 16 to 20 hrs by broth microdilution method
# Format: functional
# Conditions: not given
# Outline: as §2
row,SMILES,MIC [µg/mL]
1,CCCCCCCC[N+](C)(C)CC(=O)Nc1ccc(C(=O)/C=C/c2ccco2)cc1.[Cl-],32

# Tested on: Klebsiella pneumoniae
# Assay: Antibacterial activity against drug-resistant carbapenemase producing Klebsiella pneumoniae clinical isolate KP-14-1 after 16 to 20 hrs by broth microdilution method
# Format: functional
# Conditions: not given
# Outline: as §2
row,SMILES,MIC [µg/mL]
1,CCCCCCCC[N+](C)(C)CC(=O)Nc1ccc(C(=O)/C=C/c2ccco2)cc1.[Cl-],32

# Tested on: Klebsiella pneumoniae
# Assay: Antibacterial activity against drug-resistant carbapenemase producing Klebsiella pneumoniae clinical isolate KP-14-4 after 16 to 20 hrs by broth microdilution method
# Format: functional
# Conditions: not given
# Outline: as §2
row,SMILES,MIC [µg/mL]
1,CCCCCCCC[N+](C)(C)CC(=O)Nc1ccc(C(=O)/C=C/c2ccco2)cc1.[Cl-],16
